Most compounds without a hit are left out; they make up all but 1.5% or so of the library.
VLA-4 inh = inhibition in human VLA-4 binding assay, primary screen, VLA-4 allosteric modulator project, MLPCN library, flow cytometry, VLA-4 expressing cells. Integrin alpha-4 (Homo sapiens), P13612. ligand binding flow cytometry. inhibition, % (about 7 µM as worked out from the volumes in the protocol). 0.2% of 330,000 active. AID 2557, 2010; in the data active = inhibition above about 50%
CHT block = inhibitors of human choline transporter CHT; High affinity choline transporter 1 (Homo sapiens), Q9GZV3; CHT-expressing cells, membrane potential dye, choline response; active compounds read low; B-score at 10 µM; 0.86% of 310,000 active;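 active = B-score over 3 SD under the library average, and starting fluorescence ratio not unusually high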;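 also: choline stimulus applied at its EC90 after an EC20 pre-addition; B-score computed on integrated fluorescence ratio after choline addition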
Target sequence (Q9GZV3 whole entry, looked up): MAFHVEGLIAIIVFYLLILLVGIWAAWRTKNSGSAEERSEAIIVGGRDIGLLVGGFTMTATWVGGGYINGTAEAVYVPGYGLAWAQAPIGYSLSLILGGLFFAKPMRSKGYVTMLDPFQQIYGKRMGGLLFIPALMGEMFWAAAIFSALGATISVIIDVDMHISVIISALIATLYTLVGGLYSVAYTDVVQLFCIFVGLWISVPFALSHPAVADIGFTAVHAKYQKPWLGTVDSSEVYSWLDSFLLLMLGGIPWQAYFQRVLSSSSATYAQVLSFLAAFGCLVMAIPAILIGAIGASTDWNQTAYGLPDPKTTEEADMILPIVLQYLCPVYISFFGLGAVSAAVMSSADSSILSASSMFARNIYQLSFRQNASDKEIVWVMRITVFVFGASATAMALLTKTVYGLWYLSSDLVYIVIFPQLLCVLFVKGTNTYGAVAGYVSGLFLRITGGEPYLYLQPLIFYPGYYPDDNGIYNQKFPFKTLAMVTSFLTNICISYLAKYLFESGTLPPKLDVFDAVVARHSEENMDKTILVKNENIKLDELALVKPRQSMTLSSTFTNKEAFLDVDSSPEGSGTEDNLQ
CHT PAM = CHT positive allosteric modulators, primary screen, cell-based, membrane potential dye, choline EC20; 0.49% of 310,000 active; AID 488977, 2010; CHT-expressing cells; active compounds read high; LV-AA mutant CHT in HEK293 cells; B-score at 10 µM;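 active = initial fluorescence not abnormally high and integrated response B-score, plate-corrected, over 3 SD above library mean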
T cell modulator = modulators of CD8 T cell-vesicle binding, primary screen, mouse 2C CD8+ T cells, flow cytometry; 2C CD8+ T cell-vesicle binding; active compounds read low; response (vesicle binding), % at 7 µM; 0.068% of 330,000 active; AID 2052, 2009;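 active = response, share of CD8 T cells binding vesicles, and their 90th percentile fluorescence all below set limits, cut at about 80% in these data, passing the limit was not always enough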;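 also: values below 100% mean blocked vesicle binding to the CD8+ T cells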
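System: murine 2C transgenic CD8+ T lymphocytes; also added: QL9-loaded Drosophila micro-vesicles; times: binding 1.5 h at 37 °C; measured by: flow cytometry, PE anti-B7-1 (FL2) versus Alexa647 anti-CD8 (FL8), PFA-fixed; control set: Peptide-free naked vesicles (low) and QL9 vesicles with 0.7% DMSO vehicle (high)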
CHT block conf = CHT inhibitors, confirmation, cell-based, membrane potential dye, duplicate | shares compounds with CHT block | CHT-expressing cells, choline membrane potential dye; LV-to-AA substituted CHT, HEK293 cells | CHT activity remaining % of control (active compounds read low), % at 10 µM | 70% of 2,400 active;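 active = choline transporter activity left, mean of duplicates at 10 µM, below buffer-only control mean minus 3 SD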;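 also: depolarization triggered by choline at its EC90 following an EC20 pre-addition; 0% = hemicholinium-3 full block and 100% = buffer-only control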
HEK293 CHT ctr = membrane potential effects in parental HEK293, counter-screen for CHT inhibitor project, cell-based, membrane potential dye; membrane potential ratio readout (active if shifted either direction beyond buffer ±3SD; no single direction) at 10 µM; 4% of 2,400 active; choline response; active = decrease or increase beyond buffer ±3SD; shares compounds with CHT block;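 also: parental cells lack the transporter so any hit is non-specific; ratio is peak minus trough fluorescence over baseline after EC90 choline challenge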
The depositor's hits bear a star; i = inactive; . = no result shown.

SMILES | VLA-4 inh | CHT block | CHT PAM | T cell modulator | CHT block conf | HEK293 CHT ctr
CCn1c(=O)n(CC)c2cc(S(=O)(=O)N3CCc4ccccc43)ccc21 | 4 | -5.9* | i | 388 | 44%* | i
COc1ccccc1S(=O)(=O)Nc1cccc(-c2nnc3n2CCCCC3)c1 | 13 | i | i | 384 | . | .
Cc1cccc(NC(=S)N2CCC(NC(=O)c3ccco3)CC2)c1 | 1 | i | i | 409 | . | .
Cc1noc(C)c1COC(=O)c1ccc(F)c(S(=O)(=O)N2CCCCC2)c1 | 13 | -5* | i | 494 | 69%* | i
CN(C)S(=O)(=O)c1ccc(C(=O)Nc2ccccc2C(=O)NCCCN2CCOCC2)cc1 | 2 | . | . | i | . | .
O=C(Nc1nc(-c2ccccc2)cs1)c1ccccc1NS(=O)(=O)c1ccc(F)cc1 | 9 | -8* | i | 189 | 42%* | i
Nc1cc(N)nc(SCC(=O)NC(=O)NC2CCCC2)n1 | -4 | . | . | 326 | . | .
CC(=O)c1ccc(Nc2nc(NCCO)nc(OC(C(F)(F)F)C(F)(F)F)n2)cc1 | -9 | -5.1* | i | 238 | 66%* | i
Cc1c(C)n(CC(O)CN2CCCCC2)c2ccccc12 (centres undefined) | 2 | i | i | 195 | . | .
COCCCN1CC(=O)N2C(c3cccc(C)c3)c3[nH]c4ccccc4c3C[C@H]2C1=O (some centres undefined) | 10 | i | i | 158 | . | .
O=C1NC(=O)/C(=C\c2ccc(Br)o2)S1 | -9 | -5.7* | i | 238 | i | i
Cc1ccc(N2CCN(C(=O)C3CCCN(c4ncnc5c4nc4n5CCCCC4)C3)CC2)c(C)c1 (centres undefined) | -14 | -5.9* | i | 258 | 45%* | i
Cc1ccc(S(=O)(=O)CCC(=O)OCC(=O)Nc2ccc(N3CCOCC3)cc2)cc1 | 1 | i | i | 232 | . | .
NC(=O)C[n+]1cccc2ccccc21 | -17 | i | i | 225 | . | .
CCOC(=O)N1CCN(C(=O)CCCn2c(=S)[nH]c3ccc(Br)cc3c2=O)CC1 | -9 | -5.3* | i | 409 | 55%* | i
CC(C)NC(=O)N(C)C[C@H]1Oc2ccc(NC(=O)Cc3ccccc3)cc2C(=O)N([C@H](C)CO)C[C@@H]1C | -8 | . | . | i | . | .
Cc1cc(SCC(=O)Nc2cccc(S(=O)(=O)NC3=NCCCCC3)c2)c(C)cc1Br | -11 | -5* | i | 118 | i | i
CCOC(=O)C1CCN(C(=O)Cc2c(F)cccc2Cl)CC1 | 8 | i | i | i | . | .
Cc1ccc(C)c(N(C)S(=O)(=O)c2ccc3c(c2)oc(=O)n3C)c1 | 9 | i | i | 97 | . | .
COC(=O)N/N=C/c1cc(C)n(-c2ccccc2)c1C | -1 | -8.3* | i | 53 | 23%* | i
COc1ccc(N2CCN(C(=O)c3cc(-c4cccs4)nc4ccccc34)CC2)cc1 | -5 | -6.1* | i | 379 | i | i
COCCN(C(=O)c1ccc(COc2ccccc2)o1)c1c(N)n(CC(C)C)c(=O)[nH]c1=O | 0 | . | . | 144 | . | .
Cc1ccc(/C=N/NC(=O)c2cccc(S(=O)(=O)N3CCOCC3)c2)o1 | 3 | i | i | 153 | . | .
C=C(C)C(=O)Nc1cccc(C2=NOC3(C2)C[C@H](C(N)=O)N(C(=O)/C=C/C)C3)c1 (some centres undefined) | 6 | i | i | 299 | . | .
c1cncc(-c2cn(C[C@H]3CC[C@@H]([C@@H]4CC[C@H](Cn5cc(-c6cccnc6)nn5)O4)O3)nn2)c1 | -3 | i | i | 227 | . | .
SMILES | VLA-4 inh | CHT block | CHT PAM | T cell modulator | CHT block conf | HEK293 CHT ctr
CC(CNC(=O)c1ccc(OC2CCN(Cc3ccccn3)CC2)cc1)c1ccccc1 (centres undefined) | 4 | -12* | i | 203 | 10%* | i
Cc1ccc(S(=O)(=O)Nc2cc(S(=O)(=O)N3CCCCC3)ccc2N2CCOCC2)cc1 | -13 | i | i | 264 | . | .
COc1ccc(C(C)=O)cc1CSc1nnc(-c2ccc(Cl)cc2)n1-c1ccccc1 | -3 | i | i | 200 | . | .
CCCCCC(=O)Nc1sc(C)c(C)c1C#N | 7 | i | i | 0 | . | .
COCCn1c(CN2CCN(c3cccc(Cl)c3)CC2)nc2c1c(=O)n(C)c(=O)n2C | 0 | -7.3* | i | 446 | -5.6%* | i
Nn1c(SCC(=O)Nc2cccc(S(N)(=O)=O)c2)nnc1C1CC1 | 5 | i | i | 342 | . | .
FC(F)(F)c1nc(Oc2ccccc2)c2ccccc2n1 | 16 | i | i | 547 | . | .
CC1(C)CC(=O)C2=C(C1)OC(N)=C(C#N)C2c1cc2c(cc1[N+](=O)[O-])OCO2 (centres undefined) | -17 | i | i | i | . | .
CCC(C)NS(=O)(=O)c1ccc(NC(=O)c2ccc([N+](=O)[O-])cc2Cl)cc1 (centres undefined) | -3 | -8.9* | i | 135 | i | i
COc1cccc(OCCSc2nnc3sc4ccccc4n23)c1 | 15 | -8.7* | i | 322 | i | i
C=CCn1c(SCc2ccc(F)cc2)nc2c1c(=O)[nH]c(=O)n2C | -28 | -6* | i | 196 | i | i
CCCCn1c(SCC(=O)N2CCC(C)CC2)nc2ccsc2c1=O | -46 | i | i | 416 | 60%* | i
Cc1ccc(C(=O)N/C(=C/c2ccco2)C(=O)Nc2cccc(C)c2)cc1 | 3 | -5.7* | i | i | 62%* | i
NS(=O)(=O)c1cccc(NC(=O)CSc2nnc(C3CC3)n2Cc2ccccc2)c1 | -1 | -5.9* | i | 637 | i | i
Cc1ccc(NC(=S)Nc2cccc3cnccc23)cc1C | -6 | -5.9* | i | 52 | 54%* | i
O=C(O)c1ccccc1-c1ccccc1C(=O)Nc1ccc(-c2nc3cc(Cl)ccc3o2)cc1 | -1 | -7.5* | i | 306 | 55%* | i
CCOC(=O)c1sc(NC(=O)CSc2nc3c(c(=O)n2-c2ccc(C)cc2)SCC3)c(C(=O)OCC)c1C | -1 | -7* | i | 324 | 69%* | i
COc1ccccc1-c1ccc(=O)n(CC(=O)NC2CCc3ccccc32)n1 (centres undefined) | -1 | -8.4* | i | 270 | i | i
Cc1nnc(NC(=O)c2nc(S(=O)(=O)Cc3ccccc3)ncc2Cl)s1 | -18 | -11* | i | 680 | 28%* | i
O=C(Nc1ccc(S(=O)(=O)NC2=NCCCCC2)cc1)C1COc2ccccc2O1 (centres undefined) | 18 | -5.1* | i | 306 | 40%* | i
Cc1cccc(N2CCN(C(=O)Cc3c(C(=O)O)[nH]c4ccc(Cl)cc34)CC2)c1C | 0 | -11* | i | 316 | 56%* | i
